Experimental data: ChEMBL document CHEMBL2331117 (J Med Chem, 2013)

What was measured:
[1] = molecular target: Receptor-type tyrosine-protein kinase FLT3 (Homo sapiens, UniProt P36888); experiment: Inhibition of FLT3 (unknown origin)
Mus musculus [2] = experiment: In vivo inhibition of mTORC2-mediated phosphorylation of AKT at serine 473 in human PC3 cells xenografted into athymic nude mouse at 100 mg/kg, po after 4 hrs by Western blotting analysis relative to control; assay type: functional; settings: PC-3, 4 h
How it was run: (§1)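 PC-3 cells grown in DMEM with 20% FBS were implanted subcutaneously at 3 × 10^6 cells in ice-cold HBSS into the hindflank of 5−8 week old male nude mice. At tumor size 200−500 mg, mice received a single oral dose of 100 mg/kg. Plasma and tumors were collected at 1, 4, 8, 16, 24 and 32 h. Tumor lysates from each group (n = 5) were pooled. Phospho-proteins were quantified by Western blot and normalized to α-tubulin.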

Mus musculus [3] = experiment: In vivo inhibition of mTORC1-mediated phosphorylation of 4EBP1 at ([…]) in human MCF7 cells xenografted into athymic nude mouse at 100 mg/kg, po after 1 hr by Western blotting analysis relative to control; assay type: functional; settings: MCF7, 1 h
[4] = AUC (0 to infinity) in CD rat at 3 mg/kg, po; assay type: ADME, organism-based; set-up: time infinity, dose 3 mg/kg, route oral; settings: plasma
How it was run: (§2)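 Single-dose PK: female athymic nude mice (10 mg/kg), female CD rats and male beagle dogs (3 mg/kg), male cynomolgus monkeys (3 mg/kg), given iv and by oral gavage. Solution in EPW (5% ethanol/45% PEG400/water), with 1:2 HCl (m/m) for mouse, rat and dog and 1:1.5 HCl (m/m) for monkey. Plasma levels followed over 24 h.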

[5] = Drug uptake in tumor of athymic mouse xenografted with human PC3 cells at 100 mg/kg, po after 8 hrs; assay type: ADME, organism-based, Neoplasm, PC-3; set-up: dose 100 mg/kg, route oral; settings: read-out: Drug uptake
How it was run: (§3)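 PC-3 cells (3 × 10⁶, passages 10–14, in ice-cold HBSS) were implanted sc in 5–8 week old male nude mice. Tumors of 200–500 mg received a single oral 100 mg/kg dose. Plasma and tumor were collected at 1, 4, 8, 16, 24 and 32 h and homogenized in buffer. Lysates were pooled per group (n = 5), and phospho-proteins were measured by Western blot normalized to α-tubulin.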

[6] = Plasma concentration in athymic mouse plasma xenografted with human PC3 cells at 100 mg/kg, po after 8 hrs; assay type: ADME, organism-based, PC-3; set-up: dose 100 mg/kg, route oral
Plasma [7] = experiment: Plasma concentration in athymic mouse plasma xenografted with human PC3 cells at 100 mg/kg, po after 24 hrs; assay type: ADME, organism-based, PC-3; set-up: dose 100 mg/kg, route oral; settings: in vivo, BLD = below limit of detection
[8] = molecular target: Voltage-gated inwardly rectifying potassium channel KCNH2 (Homo sapiens, UniProt Q12809); experiment: Activity at human ERG by patch clamp technique
Sequence of Voltage-gated inwardly rectifying potassium channel KCNH2 (Q12809 whole entry): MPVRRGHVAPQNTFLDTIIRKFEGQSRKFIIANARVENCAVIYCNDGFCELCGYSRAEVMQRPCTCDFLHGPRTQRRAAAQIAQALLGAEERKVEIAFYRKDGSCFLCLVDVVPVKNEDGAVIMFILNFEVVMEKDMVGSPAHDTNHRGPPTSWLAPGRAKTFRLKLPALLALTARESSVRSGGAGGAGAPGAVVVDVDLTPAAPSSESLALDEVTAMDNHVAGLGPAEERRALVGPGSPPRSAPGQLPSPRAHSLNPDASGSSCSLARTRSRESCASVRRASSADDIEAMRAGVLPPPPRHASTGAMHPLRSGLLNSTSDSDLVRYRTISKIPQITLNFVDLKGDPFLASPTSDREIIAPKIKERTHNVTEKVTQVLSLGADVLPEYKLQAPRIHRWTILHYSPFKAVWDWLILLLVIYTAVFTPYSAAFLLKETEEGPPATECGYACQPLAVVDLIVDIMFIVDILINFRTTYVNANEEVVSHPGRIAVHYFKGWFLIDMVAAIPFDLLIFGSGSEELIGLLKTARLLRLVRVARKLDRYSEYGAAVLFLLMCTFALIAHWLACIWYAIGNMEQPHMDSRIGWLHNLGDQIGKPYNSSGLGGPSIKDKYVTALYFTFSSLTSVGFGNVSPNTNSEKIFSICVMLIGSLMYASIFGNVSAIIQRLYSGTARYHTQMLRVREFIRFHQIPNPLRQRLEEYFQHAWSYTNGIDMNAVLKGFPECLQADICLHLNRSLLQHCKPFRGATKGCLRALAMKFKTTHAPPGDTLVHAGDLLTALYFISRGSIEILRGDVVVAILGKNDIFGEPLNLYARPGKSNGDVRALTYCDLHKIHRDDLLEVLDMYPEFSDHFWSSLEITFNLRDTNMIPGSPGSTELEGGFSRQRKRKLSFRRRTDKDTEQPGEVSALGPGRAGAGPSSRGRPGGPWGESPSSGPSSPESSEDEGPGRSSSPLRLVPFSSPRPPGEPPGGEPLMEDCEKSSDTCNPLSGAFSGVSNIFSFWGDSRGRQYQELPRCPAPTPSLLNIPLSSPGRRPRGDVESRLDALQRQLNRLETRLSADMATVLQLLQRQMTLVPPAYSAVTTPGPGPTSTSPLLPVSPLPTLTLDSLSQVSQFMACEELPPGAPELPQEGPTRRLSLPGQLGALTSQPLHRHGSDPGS
How it was run: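 hERG current measured by manual patch clamp.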

[9] = molecular target: Dual specificity mitogen-activated protein kinase kinase 1 (Homo sapiens, UniProt Q02750); experiment: Inhibition of MEK1 (unknown origin)
Sequence of Dual specificity mitogen-activated protein kinase kinase 1 (Q02750 whole entry): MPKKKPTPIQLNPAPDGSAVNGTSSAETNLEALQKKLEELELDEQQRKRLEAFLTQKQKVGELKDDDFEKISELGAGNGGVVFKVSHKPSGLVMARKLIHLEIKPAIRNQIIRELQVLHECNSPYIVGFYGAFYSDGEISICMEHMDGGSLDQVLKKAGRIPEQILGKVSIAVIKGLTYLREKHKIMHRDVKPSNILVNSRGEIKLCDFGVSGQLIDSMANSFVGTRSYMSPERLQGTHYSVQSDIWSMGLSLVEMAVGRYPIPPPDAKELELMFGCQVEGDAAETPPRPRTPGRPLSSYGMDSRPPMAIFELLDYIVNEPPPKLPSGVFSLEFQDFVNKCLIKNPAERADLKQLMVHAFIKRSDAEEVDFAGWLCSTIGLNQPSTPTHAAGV

[10] = Volume of distribution at steady state in cynomolgus monkey at 3 mg/kg, iv; assay type: ADME, organism-based, Macaca fascicularis; set-up: dose 3 mg/kg, route intravenous; settings: in vivo, read-out: Vdss
[11] = molecular target: ATP-dependent translocase ABCB1 (Homo sapiens, UniProt P08183); experiment: Activity at P-glycoprotein (unknown origin)
Sequence of ATP-dependent translocase ABCB1 (P08183 whole entry): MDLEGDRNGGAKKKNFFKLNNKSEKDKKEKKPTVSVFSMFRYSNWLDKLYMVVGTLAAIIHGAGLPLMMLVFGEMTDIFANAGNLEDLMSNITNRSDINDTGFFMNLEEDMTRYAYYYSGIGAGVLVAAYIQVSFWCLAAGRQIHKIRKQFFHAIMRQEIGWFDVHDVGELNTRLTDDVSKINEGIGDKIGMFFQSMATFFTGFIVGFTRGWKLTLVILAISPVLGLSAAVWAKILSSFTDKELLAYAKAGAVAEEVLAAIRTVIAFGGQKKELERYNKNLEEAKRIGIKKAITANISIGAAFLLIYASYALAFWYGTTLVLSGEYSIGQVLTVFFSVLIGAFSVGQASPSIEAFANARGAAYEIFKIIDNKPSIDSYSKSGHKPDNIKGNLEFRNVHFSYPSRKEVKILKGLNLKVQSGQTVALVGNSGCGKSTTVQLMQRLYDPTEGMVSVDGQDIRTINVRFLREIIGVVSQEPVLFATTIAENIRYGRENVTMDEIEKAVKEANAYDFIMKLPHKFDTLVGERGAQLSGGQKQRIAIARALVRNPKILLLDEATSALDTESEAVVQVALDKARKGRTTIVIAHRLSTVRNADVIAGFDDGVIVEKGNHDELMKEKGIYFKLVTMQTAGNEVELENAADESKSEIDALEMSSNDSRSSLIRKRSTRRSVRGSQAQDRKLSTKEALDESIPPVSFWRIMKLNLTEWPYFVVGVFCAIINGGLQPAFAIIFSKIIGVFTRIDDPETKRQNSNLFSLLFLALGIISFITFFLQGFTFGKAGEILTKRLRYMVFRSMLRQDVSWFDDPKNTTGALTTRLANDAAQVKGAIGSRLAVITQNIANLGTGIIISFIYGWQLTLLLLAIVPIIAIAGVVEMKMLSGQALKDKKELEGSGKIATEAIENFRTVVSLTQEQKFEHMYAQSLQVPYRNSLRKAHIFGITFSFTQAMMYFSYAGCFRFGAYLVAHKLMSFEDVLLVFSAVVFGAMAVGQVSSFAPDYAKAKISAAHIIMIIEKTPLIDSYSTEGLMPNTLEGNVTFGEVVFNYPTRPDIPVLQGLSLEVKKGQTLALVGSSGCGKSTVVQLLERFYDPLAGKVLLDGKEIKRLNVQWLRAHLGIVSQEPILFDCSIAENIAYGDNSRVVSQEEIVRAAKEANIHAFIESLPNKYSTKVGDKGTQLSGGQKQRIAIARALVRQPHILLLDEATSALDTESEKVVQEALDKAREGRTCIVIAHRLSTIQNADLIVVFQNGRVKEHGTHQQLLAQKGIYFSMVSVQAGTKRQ

Plasma [12] = experiment: Plasma concentration in athymic mouse plasma xenografted with human PC3 cells at 100 mg/kg, po after 32 hrs; assay type: ADME, organism-based, PC-3; set-up: dose 100 mg/kg, route oral; settings: in vivo, BLD = below limit of detection
[13] = molecular target: Platelet-derived growth factor receptor beta (Homo sapiens, UniProt P09619); experiment: Inhibition of PDGFRbeta (unknown origin)
Sequence of Platelet-derived growth factor receptor beta (P09619 whole entry): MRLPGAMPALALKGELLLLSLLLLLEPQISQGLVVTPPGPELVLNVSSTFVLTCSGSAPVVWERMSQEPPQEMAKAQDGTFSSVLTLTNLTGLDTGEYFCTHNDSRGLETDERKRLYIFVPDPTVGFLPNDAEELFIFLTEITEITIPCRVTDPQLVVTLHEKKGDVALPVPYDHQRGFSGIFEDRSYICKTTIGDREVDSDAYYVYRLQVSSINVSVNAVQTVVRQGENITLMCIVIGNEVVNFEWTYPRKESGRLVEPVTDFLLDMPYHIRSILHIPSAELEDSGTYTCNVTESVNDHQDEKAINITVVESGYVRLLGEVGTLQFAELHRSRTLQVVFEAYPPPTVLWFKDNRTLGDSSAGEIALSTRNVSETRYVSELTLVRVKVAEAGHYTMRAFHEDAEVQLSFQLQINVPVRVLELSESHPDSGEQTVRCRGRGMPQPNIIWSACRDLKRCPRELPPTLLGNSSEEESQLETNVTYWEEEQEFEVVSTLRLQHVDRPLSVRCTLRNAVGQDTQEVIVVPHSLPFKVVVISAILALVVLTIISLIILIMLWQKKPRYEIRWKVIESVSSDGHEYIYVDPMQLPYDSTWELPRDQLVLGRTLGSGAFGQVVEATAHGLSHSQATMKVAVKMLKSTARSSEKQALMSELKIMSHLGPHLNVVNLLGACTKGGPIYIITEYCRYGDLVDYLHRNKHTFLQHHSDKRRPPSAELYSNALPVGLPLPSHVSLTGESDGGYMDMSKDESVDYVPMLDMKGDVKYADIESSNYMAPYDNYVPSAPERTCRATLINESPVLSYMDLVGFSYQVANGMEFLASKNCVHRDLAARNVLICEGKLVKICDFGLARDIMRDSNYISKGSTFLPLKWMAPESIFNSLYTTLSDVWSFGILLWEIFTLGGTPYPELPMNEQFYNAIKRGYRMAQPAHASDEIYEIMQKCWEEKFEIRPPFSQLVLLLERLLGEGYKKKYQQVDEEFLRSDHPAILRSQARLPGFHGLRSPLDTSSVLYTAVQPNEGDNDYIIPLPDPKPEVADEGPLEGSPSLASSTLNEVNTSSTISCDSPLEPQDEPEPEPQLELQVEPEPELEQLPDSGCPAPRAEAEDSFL

Mus musculus [14] = experiment: In vivo inhibition of mTORC1-mediated phosphorylation of p70S6K at […] in human PC3 cells xenografted into athymic nude mouse at 100 mg/kg, po after 1 hr by Western blotting analysis relative to control; assay type: functional; settings: PC-3, 1 h; how it was run: as §1
Mus musculus [15] = experiment: In vivo inhibition of mTORC1-mediated phosphorylation of p70S6K at […] in human MCF7 cells xenografted into athymic nude mouse at 100 mg/kg, po after 4 hrs by Western blotting analysis relative to control; assay type: functional; settings: MCF7, 4 h
How it was run: (§4)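 MCF-7 cells (DMEM, 10% FBS) were implanted subcutaneously at 5 × 10^6 cells in 50% cold HBSS/50% growth-factor-reduced matrigel into the hindflank of 5−8 week old female nude mice. At tumor size 40−150 mg, mice received a single oral dose of 100 mg/kg. Tumor lysates were pooled per group. Phospho-AKT (S473, T308), p70S6K (T389), S6 (S240/244) and 4E-BP1 (T37/46) were measured by Western blot normalized to α-tubulin.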

Mus musculus [16] = experiment: In vivo inhibition of mTORC1-mediated phosphorylation of pS6 at (serine 240/244) in human PC3 cells xenografted into athymic nude mouse at 100 mg/kg, po after 4 hrs by Western blotting analysis relative to control; assay type: functional; settings: PC-3, 4 h; how it was run: as §1
Mus musculus [17] = experiment: In vivo inhibition of mTORC2-mediated phosphorylation of AKT at […] in human MCF7 cells xenografted into athymic nude mouse at 100 mg/kg, po after 4 hrs by Western blotting analysis relative to control; assay type: functional; settings: MCF7, 4 h
How it was run: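 Human MCF-7 cells were implanted subcutaneously into the hindflank of female nude mice aged 5−8 weeks, at 5 × 10^6 cells in 50% cold HBSS/50% growth-factor-reduced matrigel. At a tumor size of 40−150 mg, mice got one oral dose. Tumor lysates were pooled per group. Phospho-AKT (T308) was read by Western blot and normalized to α-tubulin.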

Mus musculus [18] = experiment: In vivo inhibition of mTORC2-mediated phosphorylation of AKT at serine 473 in human PC3 cells xenografted into athymic nude mouse at 100 mg/kg, po after 24 hrs by Western blotting analysis relative to control; assay type: functional; settings: PC-3, 24 h; how it was run: as §1
[19] = Clearance in athymic nude mouse at 10 mg/kg, iv; assay type: ADME, organism-based; set-up: dose 10 mg/kg, route intravenous; settings: in vivo; how it was run: as §2
[20] = Half life in Beagle dog at 3 mg/kg, iv; assay type: ADME, organism-based, Canis lupus familiaris; set-up: dose 3 mg/kg, route intravenous; settings: in vivo; how it was run: as §2
[21] = Drug uptake in tumor of athymic mouse xenografted with human MCF7 cells at 100 mg/kg, po after 4 hrs; assay type: ADME, organism-based, Neoplasm; set-up: dose 100 mg/kg, route oral; settings: read-out: Drug uptake
[22] = Drug uptake in tumor of athymic mouse xenografted with human MCF7 cells at 100 mg/kg, po after 24 hrs; assay type: ADME, organism-based, Neoplasm; set-up: dose 100 mg/kg, route oral; settings: in vivo, BLD = below limit of detection
Mus musculus [23] = experiment: In vivo inhibition of mTORC2-mediated phosphorylation of AKT at […] in human PC3 cells xenografted into athymic nude mouse at 100 mg/kg, po after 1 hr by Western blotting analysis relative to control; assay type: functional; settings: PC-3, 1 h
How it was run: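 Human PC-3 cells were implanted subcutaneously into the hindflank of male nude mice aged 5−8 weeks, at 3 × 10^6 cells (passages 10−14, >95% viability) in ice-cold HBSS. At a tumor size of 200−500 mg, mice got one oral 100 mg/kg dose. Tumors were taken at 1, 4, 8, 16, 24 and 32 h. Lysates (n = 5 per group) were pooled, and phospho-AKT (T308) was read by Western blot, normalized to α-tubulin.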

Mus musculus [24] = experiment: In vivo inhibition of mTORC1-mediated phosphorylation of p70S6K at […] in human MCF7 cells xenografted into athymic nude mouse at 100 mg/kg, po after 1 hr by Western blotting analysis relative to control; assay type: functional; settings: MCF7, 1 h; how it was run: as §4
[25] = Cmax in Beagle dog at 3 mg/kg, iv; assay type: ADME, organism-based, Canis lupus familiaris; set-up: dose 3 mg/kg, route intravenous; settings: in vivo; how it was run: as §2
[26] = Drug uptake in tumor of athymic mouse xenografted with human PC3 cells at 100 mg/kg, po after 32 hrs; assay type: ADME, organism-based, Neoplasm, PC-3; set-up: dose 100 mg/kg, route oral; settings: in vivo, BLD = below limit of detection; how it was run: as §3

Sequence of Receptor-type tyrosine-protein kinase FLT3 (P36888 whole entry): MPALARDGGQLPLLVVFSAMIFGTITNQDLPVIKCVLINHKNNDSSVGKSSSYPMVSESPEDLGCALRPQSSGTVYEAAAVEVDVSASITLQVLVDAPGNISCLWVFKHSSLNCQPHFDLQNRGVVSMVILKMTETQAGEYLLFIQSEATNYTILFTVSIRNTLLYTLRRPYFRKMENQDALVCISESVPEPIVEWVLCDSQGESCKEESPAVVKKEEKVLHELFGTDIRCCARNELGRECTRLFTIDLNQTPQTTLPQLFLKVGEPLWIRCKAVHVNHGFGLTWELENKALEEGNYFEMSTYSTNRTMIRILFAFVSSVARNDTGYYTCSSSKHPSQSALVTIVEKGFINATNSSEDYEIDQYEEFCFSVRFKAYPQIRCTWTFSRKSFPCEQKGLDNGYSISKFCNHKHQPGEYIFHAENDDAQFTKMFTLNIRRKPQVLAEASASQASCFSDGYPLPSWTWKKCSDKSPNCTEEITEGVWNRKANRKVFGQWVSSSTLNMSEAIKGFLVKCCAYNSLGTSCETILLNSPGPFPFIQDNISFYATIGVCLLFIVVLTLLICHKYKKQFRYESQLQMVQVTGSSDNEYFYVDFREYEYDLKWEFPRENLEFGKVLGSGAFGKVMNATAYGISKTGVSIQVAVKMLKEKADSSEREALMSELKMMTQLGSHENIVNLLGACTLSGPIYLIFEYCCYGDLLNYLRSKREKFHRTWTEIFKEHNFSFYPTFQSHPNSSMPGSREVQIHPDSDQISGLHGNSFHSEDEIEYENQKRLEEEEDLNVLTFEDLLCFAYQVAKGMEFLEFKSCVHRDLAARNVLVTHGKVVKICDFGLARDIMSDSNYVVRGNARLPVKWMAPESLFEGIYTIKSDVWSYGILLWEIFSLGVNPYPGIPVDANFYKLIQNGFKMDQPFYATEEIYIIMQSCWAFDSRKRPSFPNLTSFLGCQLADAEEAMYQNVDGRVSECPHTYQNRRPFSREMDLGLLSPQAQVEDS

IC50 [1]: > 3.5 µM
AUC(0-inf) [4]: 0.952 µM·h
concentration at 8 h [5]: 25.5 µM
concentration at 8 h [6]: 26.7 µM
Cp (Plasma [7]): BLD
IC50 [9]: > 3.5 µM
Vd [10]: 6.42 L/kg
Activity [11]: > 20 µM
Cp (Plasma [12]): BLD
IC50 [13]: > 3.5 µM
clearance [19]: 45.8 mL/min/kg
half-life [20]: 6.11 h
concentration at 4 h [21]: 35.9 µM
Drug uptake [22]: BLD
Cmax [25]: 2.28 µM
Drug uptake [26]: BLD
Structure (SMILES): Cc1c(C(=O)N2CCOc3ccc(-c4ccc(N)nc4)cc3C2)ccc(S(C)(=O)=O)c1F
inhibition in vivo at 100 mg/kg (Mus musculus [2]): 81%
inhibition in vivo at 100 mg/kg (Mus musculus [3]): 94%
Activity [8]: 15.9 µM
inhibition in vivo at 100 mg/kg (Mus musculus [14]): 87%
inhibition in vivo at 100 mg/kg (Mus musculus [15]): 85%
inhibition in vivo at 100 mg/kg (Mus musculus [16]): 90%
inhibition in vivo at 100 mg/kg (Mus musculus [17]): 13%
inhibition in vivo at 100 mg/kg (Mus musculus [18]): 5%
inhibition in vivo at 100 mg/kg (Mus musculus [23]): -24%
inhibition in vivo at 100 mg/kg (Mus musculus [24]): 85%
